This is an account of results in ChEMBL document CHEMBL1121927, “Adriamycin analogues. Novel anomeric ribofuranoside analogues of daunorubicin” (1982).

In assay [1] the test system is L1210. The assay can be described thus: Increase in life span of treated animals relative to untreated controls expressed in murine L1210 leukemia at a dose of 4 mg/kg x4 after ip injection. Particulars: Mus musculus, route intraperitoneal. The assay is classed as functional. In short, it runs like this: (§1)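 Mice implanted ip with 10⁵ L1210 leukemia cells on day 0. Treatment given ip once daily on days 1-4. Read-out is % ILS, the increase in life span of treated animals relative to untreated controls.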

For assay [2], the system named is Nucleic Acid. Kind of assay: Compound was tested for the extent of DNA binding in calf thymus at pH 7 TRIS buffer. It is filed as nucleic-acid assay. The note with it: Bos taurus. In short, it runs like this:
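Spectral shift method with calf thymus DNA in Tris buffer, pH 7.0, at a drug/DNA molar ratio of 0.1. Binding extent is taken as the ratio of the absorbance of the drug–DNA mixture to that of drug alone at 480 nm.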

Assay [3] deals with CCRF-CEM. Kind of assay: Inhibitory activity of compound against CCRF-CEM cells,a lymphoblastic leukemic of human origin propagated in suspension culture. The assay is classed as functional. The note with it: read-out: ID50 (the source's name).
Assay [4] deals with L1210. Kind of assay: Increase in life span of treated animals relative to untreated controls expressed in murine L1210 leukemia at a dose of 50.6 mg/kg x4 after ip injection. The note with it: Mus musculus, route intraperitoneal. The assay is classed as functional. In short, it runs like this: as §1
Assay [5] deals with L1210. Kind of assay: Increase in life span of treated animals relative to untreated controls expressed in murine L1210 leukemia at a dose of 50 mg/kg x4 after ip injection; curative. The assay is classed as functional, organism-based. Particulars: Mus musculus. Also on record: dose 50 mg/kg.
In assay [6] the test system is L1210. The assay can be described thus: Increase in life span of treated animals relative to untreated controls expressed in murine L1210 leukemia at a dose of 45 mg/kg x4 after ip injection. The assay is classed as functional. The note with it: Mus musculus, route intraperitoneal. In short, it runs like this:
as §1

The subject of assay [7] is L1210. Kind of assay: Increase in life span of treated animals relative to untreated controls expressed in murine L1210 leukemia at a dose of 70 mg/kg x4 after ip injection. The assay is classed as functional. The note with it: Mus musculus, route intraperitoneal. In short, it runs like this: as §1
The subject of assay [8] is L1210. Kind of assay: Increase in life span of treated animals relative to untreated controls expressed in murine L1210 leukemia at a dose of 15 mg/kg x4 after ip injection. It is filed as functional. Particulars: Mus musculus, route intraperitoneal. In short, it runs like this:
as §1

Assay [9] relates to L1210. The assay can be described thus: Increase in life span of treated animals relative to untreated controls expressed in murine L1210 leukemia at a dose of 90 mg/kg x4 after ip injection. The assay is classed as functional. Particulars: Mus musculus, route intraperitoneal. In short, it runs like this: as §1

In the case of `COc1cccc2c1C(=O)c1c(O)c3c(c(O)c1C2=O)C[C@@](O)(C(=O)CO)C[C@@H]3O[C@H]1C[C@H](N)[C@H](O)[C@H](C)O1` [DOXORUBICIN], in assay [1], the ILS at 4 mg/kg came to 66%. The Extent of DNA binding in assay [2] amounted to 0.62. Also, in [3], the IC50 is 66 nM.
On to `COc1cccc2c1C(=O)c1c(O)c3c(c(O)c1C2=O)C[C@@](O)(C(C)=O)C[C@@H]3O[C@@H]1O[C@H](C)[C@@H](N)[C@H]1O`, for which the Extent of DNA binding in [2] came out at 0.86. The compound also came in with an ILS at 50.6 mg/kg in [4] of 55%. Further, in [3], the IC50 was 210 nM.
In the case of `CCCCC(=O)OCC(=O)[C@]1(O)Cc2c(O)c3c(c(O)c2[C@@H](OC2CC(NC(=O)C(F)(F)F)C(O)C(C)O2)C1)C(=O)c1c(OC)cccc1C3=O` (some centres undefined), the Extent of DNA binding in assay [2] came to 0.96. The ILS result in assay [5] is reported as “Curative”. The IC50 in assay [3] was 240 nM.
For `COc1cccc2c1C(=O)c1c(O)c3c(c(O)c1C2=O)C[C@@](O)(C(C)=O)C[C@@H]3O[C@H]1O[C@H](C)[C@@H](NC(=O)C(F)(F)F)[C@H]1O`, the ILS at 45 mg/kg in assay [6] was found to be 55%. The IC50 in [3] stood at 890 nM.
In assay [7], `COc1cccc2c1C(=O)c1c(O)c3c(c(O)c1C2=O)C[C@@](O)(C(C)=O)C[C@@H]3O[C@@H]1O[C@H](C)[C@@H](NC(=O)C(F)(F)F)[C@H]1O` yielded an ILS at 70 mg/kg of 66%. The IC50 in assay [3] was determined as 1080 nM.
Regarding `COc1cccc2c1C(=O)c1c(O)c3c(c(O)c1C2=O)C[C@@](O)(C(C)=O)C[C@@H]3O[C@H]1O[C@H](C)[C@@H](N)[C@H]1O`, the Extent of DNA binding in assay [2] stood at 0.8. In addition, the IC50 in assay [3] turned out to be 280 nM. In addition, the increase in lifespan (ILS) at 15 mg/kg in [8] was determined as 22%.
As to `COc1cccc2c1C(=O)c1c(O)c3c(c(O)c1C2=O)C[C@@](O)(C(C)=O)C[C@@H]3O[C@@H]1O[C@H](CO)[C@@H](O)[C@H](O)[C@H]1N`, the Extent of DNA binding in [2] stood at 0.82. In [9], this compound came in with an ILS at 90 mg/kg of 60%. The IC50 in [3] is 3040 nM.

One may read the ILS as how much longer treated animals lived than controls. A lower ILS goes with little gain in survival.
